In ChEMBL document CHEMBL1122631, “2,3,4,4a,5,9b-Hexahydro-1H-indeno[1,2-b]pyridines: potential antidepressants” (J Med Chem, 1984):

Experiments:
Mus musculus [1] = assay: Prevention of tetrabenazine (TBZ)-induced ptosis in mice after intraperitoneal administration.; type: functional, organism-based
Procedure, shortened: (§1)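 Mice given compound ip in 1% methylcellulose (10 mL/kg), 30 min before tetrabenazine 40 mg/kg base ip; solvent+TBZ control per test. Ptosis scored 30 min after TBZ (+1 min) as 100/50/0% (closed/half/open), not normalized.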

[2] = Acute toxicity in mice, after intraperitoneal administration.; type: organism-based; conditions: mouse, in vivo, ip
Procedure, shortened: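 Mice, groups of 10, given compound suspended in 1% methylcellulose ip at 10 mL/kg, then housed with food and water ad libitum. Observed hourly up to 6 h; deaths recorded at 24 and 48 h.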

Rattus norvegicus [3] = species on record: Rattus norvegicus; assay: Compound was tested for inhibition of uptake of [14C]5-HT (5-HT) into rat whole brain, in vitro.; type: functional
Procedure, shortened: (§2)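 Rat brain synaptosomes (Whittaker method) incubated with labelled monoamine (1 × 10^-7 mol final) at 37 °C with or without drug. [14C]NE and [14C]5-HT uptake in Krebs-Henseleit bicarbonate pH 7.4 with 11 mmol glucose; [3H]DA uptake in phosphate buffer, corpus striatum synaptosomes. Time: 5 min whole brain, 10 min hypothalamus. Nonspecific binding at 0 °C; membrane filtration, scintillation counting; IC50 from 3–4 concentrations, at least triplicate.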

Rattus norvegicus [4] = species on record: Rattus norvegicus; assay: Compound was tested for inhibition of uptake of [14C]norepinephrine (NE) into rat brain hypothalamus, in vitro.; type: functional; procedure, shortened: as §2
Rattus norvegicus [5] = species on record: Rattus norvegicus; assay: Compound was tested for inhibition of uptake of [14C]norepinephrine (NE) into rat brain hypothalamus, in vitro; Not determined.; type: functional; procedure, shortened: as §2
Rattus norvegicus [6] = species on record: Rattus norvegicus; assay: Compound was tested for inhibition of uptake of [14C]5-HT (5-HT) into rat whole brain, in vitro; Not determined.; type: functional; procedure, shortened: as §2
Mus musculus [7] = assay: Prevention of tetrabenazine induced ptosis in mice following i.p. administration.; type: functional; conditions: ip; procedure, shortened: as §1
[8] = Therapeutic index (TI), ratio of LD50 and ED50 (TBZ) in mice after i.p. administration; conditions: mouse, in vivo, ip

| Structure (SMILES) | ED50 (Mus musculus [1]) | LD50 [2] | also measured |
| --- | --- | --- | --- |
| CN1CCC[C@H]2[C@@H](c3ccc(F)cc3)c3ccccc3[C@H]21 | No activity detected up to a dose of 1/5 LD50 ip in mice | 22 mg/kg | – |
| CNCCCN1c2ccccc2CCc2ccccc21 [DESIPRAMINE] | – | – | IC50 (Rattus norvegicus [3]): 11 nM; IC50 (Rattus norvegicus [4]): 25 nM |
| Cc1ccc([C@H]2c3ccccc3[C@H]3NCCC[C@@H]23)cc1N | No activity detected up to a dose of 1/5 LD50 ip in mice | 45 mg/kg | – |
| CCCCOc1ccc([C@H]2c3ccccc3[C@H]3NCCC[C@@H]23)cc1 | – | – | IC50 (Rattus norvegicus [5]): No compound available; IC50 (Rattus norvegicus [6]): No compound available |
| Fc1ccccc1[C@H]1c2ccccc2[C@H]2NCCC[C@@H]12 | No activity detected up to a dose of 1/5 LD50 ip in mice | 71 mg/kg | – |
| CCCN1CCC[C@H]2[C@@H](c3ccccc3)c3ccccc3[C@H]21 | No activity detected up to a dose of 1/5 LD50 ip in mice | 90 mg/kg | – |
| Cc1ccc([C@@H]2c3cc(O)ccc3[C@@H]3[C@H]2CCCN3C)cc1 | No activity detected up to a dose of 1/5 LD50 ip in mice | 187 mg/kg | – |
| COc1cc2c(cc1OC)[C@H]1NCCC[C@H]1[C@H]2c1ccc(N)cc1 | No activity detected up to a dose of 1/5 LD50 ip in mice | 94 mg/kg | – |
| Cc1ccc([C@H]2c3ccccc3[C@@H]3[C@H]2CCCN3C)cc1 | No activity detected up to a dose of 1/5 LD50 ip in mice | < 1 mg/kg | – |
| Cc1ccc([C@H]2c3cc(O)ccc3[C@H]3NCCC[C@@H]23)cc1 | No activity detected up to a dose of 1/5 LD50 ip in mice | 34 mg/kg | – |
| COc1ccc([C@H]2c3ccccc3[C@@H]3[C@H]2CCCN3C)cc1 | – | – | IC50 (Rattus norvegicus [5]): No compound available; IC50 (Rattus norvegicus [6]): No compound available |
| Cc1ccc([C@H]2c3cc(O)ccc3[C@@H]3[C@H]2CCCN3C)cc1 | No activity detected up to a dose of 1/5 LD50 ip in mice | 9 mg/kg | – |
| COc1ccc2c(c1)[C@H](c1ccc(C)cc1)[C@@H]1CCCN(C)[C@H]21 | No activity detected up to a dose of 1/5 LD50 ip in mice | 6 mg/kg | – |
| CN(C)c1ccc([C@H]2c3cc(O)ccc3[C@H]3NCCC[C@@H]23)cc1 | No activity detected up to a dose of 1/5 LD50 ip in mice | 67 mg/kg | – |
| Cc1ccccc1[C@@H]1c2ccccc2[C@@H]2[C@H]1CCCN2C | – | 106 mg/kg | ED50 (Mus musculus [7]): > 40 mg/kg |
| COc1ccc2c(c1)[C@H](c1ccc(N)cc1)[C@@H]1CCCN[C@H]21 | No activity detected up to a dose of 1/5 LD50 ip in mice | 50 mg/kg | – |
| Nc1cccc([C@@H]2c3ccccc3[C@H]3NCCC[C@@H]23)c1 | – | 40 mg/kg | selectivity ratio [8]: 20; ED50 (Mus musculus [7]): 2 mg/kg |
| Cc1cccc([C@H]2c3ccccc3[C@H]3NCCC[C@@H]23)c1 | No activity detected up to a dose of 1/5 LD50 ip in mice | 34 mg/kg | – |
| Cc1ccc([C@H]2c3ccccc3[C@H]3NCCC[C@@H]23)cc1 | – | 120 mg/kg | selectivity ratio [8]: 6; ED50 (Mus musculus [7]): 20 mg/kg |
| Cc1cccc([C@@H]2c3ccccc3[C@H]3NCCC[C@@H]23)c1 | – | 21 mg/kg | ED50 (Mus musculus [7]): 0.3 mg/kg |
| COc1ccc2c(c1)[C@@H](c1ccc(N(C)C)cc1)[C@@H]1CCCN[C@H]21 | – | – | IC50 (Rattus norvegicus [5]): No compound available; IC50 (Rattus norvegicus [6]): No compound available |
| Cc1ccccc1[C@H]1c2ccccc2[C@H]2NCCC[C@@H]12 | No activity detected up to a dose of 1/5 LD50 ip in mice | 52 mg/kg | – |
| Oc1ccc([C@H]2c3ccccc3[C@H]3NCCC[C@@H]23)cc1 | – | – | IC50 (Rattus norvegicus [5]): No compound available; IC50 (Rattus norvegicus [6]): No compound available |
| c1ccc([C@H]2c3ccccc3[C@H]3NCCC[C@@H]23)cc1 | No activity detected up to a dose of 1/5 LD50 ip in mice | 50 mg/kg | – |
| COc1ccc2c(c1)[C@H](c1ccc(C)cc1)[C@@H]1CCCN[C@H]21 | No activity detected up to a dose of 1/5 LD50 ip in mice | 54 mg/kg | – |
| Cc1ccccc1[C@H]1c2ccccc2[C@@H]2[C@H]1CCCN2C | No activity detected up to a dose of 1/5 LD50 ip in mice | 22 mg/kg | – |
| COc1ccc2c(c1)[C@H](c1ccc(N(C)C)cc1)[C@@H]1CCCN[C@H]21 | No activity detected up to a dose of 1/5 LD50 ip in mice | 48 mg/kg | – |
| Cc1cccc([C@@H]2c3ccccc3[C@@H]3[C@H]2CCCN3C)c1 | – | 134 mg/kg | ED50 (Mus musculus [7]): 5 mg/kg |

| Structure (SMILES) | ED50 (Mus musculus [1]) | LD50 [2] | also measured |
| --- | --- | --- | --- |
| COc1ccc2c(c1)[C@@H](c1ccc(N)cc1)[C@@H]1CCCN[C@H]21 | – | 60 mg/kg | selectivity ratio [8]: 60; ED50 (Mus musculus [7]): 1 mg/kg |
| COc1ccc2c(c1)[C@@H](c1ccc(C)cc1)[C@@H]1CCCN(C)[C@H]21 | No activity detected up to a dose of 1/5 LD50 ip in mice | 67 mg/kg | – |
| COc1cc2c(cc1OC)[C@H]1NCCC[C@H]1[C@@H]2c1ccccc1 | – | – | IC50 (Rattus norvegicus [5]): No compound available; IC50 (Rattus norvegicus [6]): No compound available |
| CC(C)c1ccc([C@@H]2c3cc(O)ccc3[C@H]3NCCC[C@@H]23)cc1 | No activity detected up to a dose of 1/5 LD50 ip in mice | 50 mg/kg | – |
| Cc1ccccc1[C@@H]1c2ccccc2[C@H]2NCCC[C@@H]12 | No activity detected up to a dose of 1/5 LD50 ip in mice | 80 mg/kg | – |
| COc1cc2c(cc1OC)[C@H]1NCCC[C@H]1[C@@H]2c1ccc(N)cc1 | – | – | IC50 (Rattus norvegicus [5]): No compound available; IC50 (Rattus norvegicus [6]): No compound available |
| COc1cc2c(cc1OC)[C@H]1NCCC[C@H]1[C@@H]2c1cccnc1 | – | – | IC50 (Rattus norvegicus [5]): No compound available; IC50 (Rattus norvegicus [6]): No compound available |
| COc1ccc2c(c1)[C@@H](c1ccc(C)cc1)[C@@H]1CCCN[C@H]21 | – | – | IC50 (Rattus norvegicus [5]): No compound available; IC50 (Rattus norvegicus [6]): No compound available |
| FC(F)(F)c1ccccc1[C@H]1c2ccccc2[C@H]2NCCC[C@@H]12 | No activity detected up to a dose of 1/5 LD50 ip in mice | 24 mg/kg | – |
| COc1cc2c(cc1OC)[C@@H]1[C@@H](CCCN1C)[C@H]2c1ccccc1 | No activity detected up to a dose of 1/5 LD50 ip in mice | 70 mg/kg | – |
| CCCCOc1ccc([C@H]2c3ccccc3[C@@H]3[C@H]2CCCN3C)cc1 | – | – | IC50 (Rattus norvegicus [5]): No compound available; IC50 (Rattus norvegicus [6]): No compound available |
| COc1cc2c(cc1OC)[C@@H]1[C@@H](CCCN1C)[C@@H]2c1ccccc1 | – | – | IC50 (Rattus norvegicus [5]): No compound available; IC50 (Rattus norvegicus [6]): No compound available |
| c1ccc2c(c1)[C@H](c1ccncc1)[C@@H]1CCCN[C@H]21 | – | – | IC50 (Rattus norvegicus [5]): No compound available; IC50 (Rattus norvegicus [6]): No compound available |
| CN1CCC[C@H]2[C@@H](c3ccc(O)cc3)c3ccccc3[C@H]21 | – | – | IC50 (Rattus norvegicus [5]): No compound available; IC50 (Rattus norvegicus [6]): No compound available |
| Cc1ccc([C@@H]2c3ccccc3[C@H]3NCCC[C@@H]23)cc1 | – | 60 mg/kg | selectivity ratio [8]: 60; ED50 (Mus musculus [7]): 1 mg/kg |
| CN1CCC[C@H]2[C@@H](c3ccc(N)cc3)c3ccccc3[C@H]21 | – | 7 mg/kg | selectivity ratio [8]: 14; ED50 (Mus musculus [7]): 0.5 mg/kg |
| CN(C)c1ccc([C@@H]2c3cc(O)ccc3[C@H]3NCCC[C@@H]23)cc1 | No activity detected up to a dose of 1/5 LD50 ip in mice | 159 mg/kg | – |
| Cc1ccc([C@@H]2c3ccccc3[C@H]3NCCC[C@@H]23)cc1N | – | 40 mg/kg | selectivity ratio [8]: 20; ED50 (Mus musculus [7]): 2 mg/kg |
| COc1ccc2c(c1)[C@@H](c1ccc(C(C)C)cc1)[C@@H]1CCCN[C@H]21 | – | – | IC50 (Rattus norvegicus [5]): No compound available; IC50 (Rattus norvegicus [6]): No compound available |
| Nc1cccc([C@H]2c3ccccc3[C@H]3NCCC[C@@H]23)c1 | – | 28 mg/kg | ED50 (Mus musculus [7]): 2 mg/kg |
| Cc1cccc([C@H]2c3ccccc3[C@@H]3[C@H]2CCCN3C)c1 | No activity detected up to a dose of 1/5 LD50 ip in mice | 5 mg/kg | – |
| Fc1ccc([C@H]2c3ccccc3[C@H]3NCCC[C@@H]23)cc1 | No activity detected up to a dose of 1/5 LD50 ip in mice | 61 mg/kg | – |
| COc1cc2c(cc1OC)[C@H]1NCCC[C@H]1[C@H]2c1ccccc1 | No activity detected up to a dose of 1/5 LD50 ip in mice | 70 mg/kg | – |
| CN1CCC[C@H]2[C@@H](c3ccccc3F)c3ccccc3[C@H]21 | No activity detected up to a dose of 1/5 LD50 ip in mice | 8 mg/kg | – |
| CN1CCC[C@H]2[C@@H](c3ccccc3)c3ccccc3[C@H]21 | No activity detected up to a dose of 1/5 LD50 ip in mice | 36 mg/kg | – |
| Nc1ccc([C@H]2c3cc(O)ccc3[C@H]3NCCC[C@@H]23)cc1 | No activity detected up to a dose of 1/5 LD50 ip in mice | 85 mg/kg | – |
| CC(C)c1ccc([C@H]2c3cc(O)ccc3[C@H]3NCCC[C@@H]23)cc1 | No activity detected up to a dose of 1/5 LD50 ip in mice | 90 mg/kg | – |
